Experimental data taken from ChEMBL document CHEMBL1828568, “Novel imaging agents for β-amyloid plaque based on the N-benzoylindole core” (Bioorg Med Chem Lett, 2011).

Assay: Displacement of [125I]TZDM from amyloid beta (1 to 40) aggregates after 2 hrs by gamma counting
Method in brief: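 Competition binding against [125I]TZDM as radiolabeled standard, using Aβ1–40 aggregates; run in triplicate, results as mean ± SD.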

Ki | Structure (SMILES)
0.103 µM | COc1ccc(/C=C/C(=O)n2ccc3cc(C)ccc32)cc1
0.0159 µM | O=C(/C=C/c1ccccc1)n1ccc2ccccc21
0.128 µM | Cc1ccc2c(ccn2C(=O)/C=C/c2ccccc2)c1
